Laboratory results taken from ChEMBL document CHEMBL1145494, “Covalent dimer species of beta-defensin Defr1 display potent antimicrobial activity against multidrug-resistant bacterial pathogens” (2007).
Converted amounts (≈) assume the structure as drawn. Residues, ends and D or L forms follow the SMILES beside them.

Tests used:
Pseudomonas aeruginosa [1] = assay: Antibacterial activity against Pseudomonas aeruginosa PAO1; format: functional
In short: (§1)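 Bacteria grown to mid-log phase in Iso-Sensitest broth, diluted to 1 × 10^6 to 5 × 10^6 CFU/ml in 10 mM potassium phosphate, pH 7.4, with 1% (vol/vol) Iso-Sensitest broth. Peptide dilutions incubated with 100 μl of cells (1 × 10^5 to 5 × 10^5 CFU) at 37°C for 3 h. 10-fold dilutions plated and CFU counted next day. MBC = concentration giving >99.99% kill of inoculum. Triplicate on three occasions, mean taken.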

Escherichia coli = assay: Antibacterial activity against Escherichia coli ATCC 25922; format: functional
In short: (§2)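 Mid-log cultures grown in Iso-Sensitest broth, diluted to 1 × 10^6 to 5 × 10^6 CFU/ml in 10 mM potassium phosphate with 1% (vol/vol) Iso-Sensitest broth, pH 7.4. Peptide at various concentrations was incubated with 1 × 10^5 to 5 × 10^5 CFU in 100 μl at 37°C for 3 h. 10-fold dilutions were plated and CFU counted next day. MBC was taken as >99.99% killing of the inoculum, as the mean of triplicates on three independent occasions.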

Ralstonia pickettii = assay: Antibacterial activity against Ralstonia pickettii R4050/C3079; format: functional; in short: as §2
[2] = system: Stenotrophomonas maltophilia; assay: Antibacterial activity against meropenem and tobramycin-resistant Stenotrophomonas maltophilia C3627; format: functional; in short: as §1
Staphylococcus aureus [3] = assay: Antibacterial activity against Staphylococcus aureus ATCC 25923; format: functional; in short: as §2
Enterococcus faecalis = assay: Antibacterial activity against Enterococcus faecalis ATCC 700802; format: functional; in short: as §2
[4] = system: Stenotrophomonas maltophilia; assay: Antibacterial activity against ciprofloxacin, meropenem and tobramycin-resistant Stenotrophomonas maltophilia C1980; format: functional; in short: as §1
Candida albicans = assay: Antifungal activity against Candida albicans J2922; format: functional
Burkholderia cenocepacia = assay: Antibacterial activity against Burkholderia cenocepacia ATCC BAA-245; format: functional; in short: as §2
Pseudomonas aeruginosa [5] = assay: Antibacterial activity against meropenem and tobramycin-resistant Pseudomonas aeruginosa C3781; format: functional; in short: as §1
Acinetobacter baumannii = assay: Antibacterial activity against Acinetobacter baumannii ATCC 19606; format: functional; in short: as §2
Burkholderia cepacia = assay: Antibacterial activity against Burkholderia cepacia ATCC 25416; format: functional; in short: as §2
Cupriavidus necator = assay: Antibacterial activity against Ralstonia eutropha ATCC 17697; format: functional; in short: as §2
[6] = system: Bordetella bronchiseptica; assay: Antibacterial activity against Bordetella bronchiseptica J3083; format: functional; in short: as §2
Pseudomonas aeruginosa [7] = assay: Antibacterial activity against meropenem and colistin-resistant Pseudomonas aeruginosa C3425; format: functional; in short: as §1
Pseudomonas aeruginosa [8] = assay: Antibacterial activity against tobramycin-resistant Pseudomonas aeruginosa H183; format: functional; in short: as §1
[9] = system: Stenotrophomonas maltophilia; assay: Antibacterial activity against ciprofloxacin, meropenem and colistin-resistant Stenotrophomonas maltophilia C3625; format: functional; in short: as §1
Pseudomonas aeruginosa [10] = assay: Antibacterial activity against tobramycin-resistant Pseudomonas aeruginosa C4269; format: functional; in short: as §1
Pseudomonas aeruginosa [11] = assay: Antibacterial activity against Pseudomonas aeruginosa in presence of 200 mM NaCl; format: functional
In short: (§3)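 P. aeruginosa PAO1 (1 × 10^5 CFU in 100 μl) in 10 mM potassium phosphate with 1% (vol/vol) Iso-Sensitest, pH 7.4, containing NaCl (0 to 200 mM). Challenged with peptide in doubling dilutions from 0 to 150 μg/ml at 37°C for 3 h, then plated for CFU. MBC (>99.99% killing) was determined at each NaCl concentration.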

Pseudomonas aeruginosa [12] = assay: Antibacterial activity against Pseudomonas aeruginosa in presence of 50 mM NaCl; format: functional; in short: as §3
Pseudomonas aeruginosa [13] = assay: Antibacterial activity against Pseudomonas aeruginosa in presence of 150 mM NaCl; format: functional; in short: as §3
Pseudomonas aeruginosa [14] = assay: Antibacterial activity against Pseudomonas aeruginosa in presence of 100 mM NaCl; format: functional; in short: as §3
Staphylococcus aureus [15] = assay: Antibacterial activity against ciprofloxacin and methicillin-resistant Staphylococcus aureus J2918
[16] = system: Stenotrophomonas maltophilia; assay: Antibacterial activity against ciprofloxacin and meropenem-resistant Stenotrophomonas maltophilia C3626

Compound | MBC (Pseudomonas aeruginosa [1]) [µg/mL] | MBC (Escherichia coli) [µg/mL] | MBC (Ralstonia pickettii) [µg/mL] | MBC [2] [µg/mL] | MBC (Staphylococcus aureus [3]) [µg/mL] | MBC (Enterococcus faecalis) [µg/mL] | MBC [4] [µg/mL] | MBC (Candida albicans) [µg/mL] | MBC (Burkholderia cenocepacia) [µg/mL] | MBC (Pseudomonas aeruginosa [5]) [µg/mL] | MBC (Acinetobacter baumannii) [µg/mL] | MBC (Burkholderia cepacia) [µg/mL] | MBC (Cupriavidus necator) [µg/mL] | MBC [6] [µg/mL] | MBC (Pseudomonas aeruginosa [7]) [µg/mL] | MBC (Pseudomonas aeruginosa [8]) [µg/mL] | MBC [9] [µg/mL] | MBC (Pseudomonas aeruginosa [10]) [µg/mL] | MBC (Staphylococcus aureus [15]) [µg/mL] | MBC [16] [µg/mL] | other results
POLYMYXIN B | 0.5 | 0.25 | > 512 | 64 | 256 | 256 | 32 | > 512 | > 512 | 0.5 | 1 | > 512 | 128 | 0.12 | 1 | 1 | 32 | 1 |  |  | 
H-DPVTYIRNGGIAQYRAIGLRHKIGTAGSPFKCAK-OH |  |  |  |  |  |  |  |  |  |  |  |  |  |  |  |  |  |  |  |  | MBC (Pseudomonas aeruginosa [11]): 50 µg/mL; MBC (Pseudomonas aeruginosa [12]): 25 µg/mL; MBC (Pseudomonas aeruginosa [13]): 50 µg/mL; MBC (Pseudomonas aeruginosa [14]): 25 µg/mL
CC[C@H](C)[C@H](NC(=O)CNC(=O)CNC(=O)[C@H](CC(N)=O)NC(=O)[C@H](CCCNC(=N)N)NC(=O)[C@@H](NC(=O)[C@H](CS)NC(=O)[C@@H](NC(=O)[C@@H](NC(=O)[C@@H]1CCCN1C(=O)[C@@H](N)CC(=O)O)C(C)C)[C@@H](C)O)[C@@H](C)CC)C(=O)N[C@@H](CS)C(=O)N[C@@H](CCC(N)=O)C(=O)N[C@@H](Cc1ccc(O)cc1)C(=O)N[C@@H](CCCNC(=N)N)C(=O)N[C@@H](CS)C(=O)N[C@H](C(=O)NCC(=O)N[C@@H](CC(C)C)C(=O)N[C@@H](CCCNC(=N)N)C(=O)N[C@@H](Cc1cnc[nH]1)C(=O)N[C@@H](CCCCN)C(=O)N[C@H](C(=O)NCC(=O)N[C@H](C(=O)N[C@@H](CS)C(=O)NCC(=O)N[C@@H](CO)C(=O)N1CCC[C@H]1C(=O)N[C@@H](Cc1ccccc1)C(=O)N[C@@H](CCCCN)C(=O)N[C@@H](CS)C(=O)N[C@@H](CS)C(=O)N[C@@H](CCCCN)C(=O)O)[C@@H](C)O)[C@@H](C)CC)[C@@H](C)CC (H-DPVTCIRNGGICQYRCIGLRHKIGTCGSPFKCCK-OH) | 50 (≈ 13.4 µM) | > 100 | > 100 | > 100 | > 100 | 100 (≈ 26.8 µM) | > 100 | 25 (≈ 6.71 µM) | > 100 | 100 (≈ 26.8 µM) | 12.5 (≈ 3.35 µM) | > 100 | > 100 | > 100 | 50 (≈ 13.4 µM) | 100 (≈ 26.8 µM) | > 100 | > 100 | > 100 | > 100 | 
CC[C@H](C)[C@H](NC(=O)CNC(=O)CNC(=O)[C@H](CC(N)=O)NC(=O)[C@H](CCCNC(=N)N)NC(=O)[C@@H](NC(=O)[C@H](Cc1ccc(O)cc1)NC(=O)[C@@H](NC(=O)[C@@H](NC(=O)[C@@H]1CCCN1C(=O)[C@@H](N)CC(=O)O)C(C)C)[C@@H](C)O)[C@@H](C)CC)C(=O)N[C@@H](CS)C(=O)N[C@@H](CCC(N)=O)C(=O)N[C@@H](Cc1ccc(O)cc1)C(=O)N[C@@H](CCCNC(=N)N)C(=O)N[C@@H](CS)C(=O)N[C@H](C(=O)NCC(=O)N[C@@H](CC(C)C)C(=O)N[C@@H](CCCNC(=N)N)C(=O)N[C@@H](Cc1cnc[nH]1)C(=O)N[C@@H](CCCCN)C(=O)N[C@H](C(=O)NCC(=O)N[C@H](C(=O)N[C@@H](CS)C(=O)NCC(=O)N[C@@H](CO)C(=O)N1CCC[C@H]1C(=O)N[C@@H](Cc1ccccc1)C(=O)N[C@@H](CCCCN)C(=O)N[C@@H](CS)C(=O)N[C@@H](CS)C(=O)N[C@@H](CCCCN)C(=O)O)[C@@H](C)O)[C@@H](C)CC)[C@@H](C)CC (H-DPVTYIRNGGICQYRCIGLRHKIGTCGSPFKCCK-OH) | 6 (≈ 1.58 µM) | 8 (≈ 2.11 µM) | 3 (≈ 0.792 µM) | 6 (≈ 1.58 µM) | 10 (≈ 2.64 µM) | 6 (≈ 1.58 µM) | 12.5 (≈ 3.3 µM) | 3 (≈ 0.792 µM) | > 100 | 6 (≈ 1.58 µM) | 3 (≈ 0.792 µM) | > 100 | 3 (≈ 0.792 µM) | 6 (≈ 1.58 µM) | 6 (≈ 1.58 µM) | 6 (≈ 1.58 µM) | 6 (≈ 1.58 µM) | 6 (≈ 1.58 µM) | 6 (≈ 1.58 µM) | 3 (≈ 0.792 µM) | 
